HIF activator – HIF pathway transcriptional activation. U2OS HRE-luciferase reporter, luminescence; normalized: DMSO 0%, desferrioxamine 100%. activation, % at 7.5 µM (by protocol). 300,000 tested, 0.32% active;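 active = mean activation of at least 10% of the iron chelator positive control signal, with at least half of replicates also reaching 10%; inconclusive = mean and replicate majority disagree about reaching 10%; inactive = mean and most replicates under 10%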
HSF1 activator – increases HSF-1 driven luciferase reporter signal; 300,000 tested, 1.7% active; activation, % at 9 µM; NIH3T3-HGL HSF-1 luciferase reporter, MG132, 8 h; 100% = twice DMSO control signal;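 active = mean replicate activation of at least 50% with a set share of replicates each reaching 50%; inconclusive = only one of those two conditions met; inactive = mean below 50% and too few replicates reaching it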
HSF1 inh – HSF1 inhibition. 300,000 tested, 0.77% active. NIH3T3-HGL HSE-luciferase, MG132-induced, luminescence 8 h; hits give low values. AID 2098. activity change, negative = inhibition, % at 7.5 µM (by protocol);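 active = more than half of replicate wells show activity change below -50%, luminescence cut by over half; inconclusive = some wells, but at most half, below -50%; inactive = no replicate well below -50%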;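 also: luciferase reports HSF-1 transcriptional activity via heat shock element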
T cruzi inh – T. cruzi replication inhibition; T. cruzi beta-gal in NIH3T3, luminescence, 90 h; inhibition, % (test concentration not listed); 300,000 tested, 1.4% active;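 active = mean inhibition across valid replicates above about 55%, limit read from the data; inconclusive = mean below that limit but half or more replicates reach it; inactive = mean below it, under half of replicates reach it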;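 also: signal also drops with host cell toxicity which is not excluded here; higher percent means less beta-gal luminescence so fewer parasites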
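assay system = mouse NIH/3T3 fibroblasts infected with β-gal-expressing T. cruzi Tulahuen C4 | input = 5,000 NIH/3T3 host cells per well | buffer or medium = DMEM plus 2% FBS | timing = 3 h host attachment, then at least 90 h co-culture | measured by = GalScreen luminescence, 60 min | evaluation = luminescence reflecting intracellular parasite burden, expressed as percent inhibition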
Calb FLC – C. albicans growth modulation with fluconazole. C. albicans CaCi-2 (fluconazole-resistant clinical isolate) + fluconazole, Alamar Blue growth, 48 h. growth inhibition, % (concentration not given with the values). 300,000 tested, 0.57% active;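 active = growth inhibition above about 58% in most replicates, limit read from the data, passing the limit was not always enough; inconclusive = exactly half the replicates above a set limit; inactive = most replicates below a set limit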;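 also: all wells also contain fluconazole at 8 µg/ml as a sub-toxic cotreatment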
Numbers stand for hits; . = inactive; ? = inconclusive; / = no result given. Sampled rows, rich in hits. Any-hit rate of the full collection: about 4.4%.

SMILES	HIF activator	HSF1 activator	HSF1 inh	T cruzi inh	Calb FLC
Cc1ccc(C(=O)Nc2ccc(Cl)cc2C)c(Cl)c1	.	67.1	.	.	?
O=C(NCc1ccncc1)Nc1ccc2c(c1)OCO2	.	.	.	.	.
Cc1ccc(Nc2c(-c3ccccn3)nc3cc(C)ccn23)cc1	91	.	.	76	?
C=CCc1cc(Cl)ccc1OC(=O)Nc1cccc(Cl)c1	.	.	.	.	.
O=C(NC1CCCCC1)C(c1ccccn1)N(C(=O)c1csnn1)c1ccccc1 (stereo unspecified)	.	.	.	.	.
CCOc1cc(/C=N/N=C(N)N)ccc1OCc1ccc(Cl)cc1	.	.	.	.	105
CCOC(=O)c1cc(-c2ccc(C)cc2)n(CCC(=O)N2CCN(c3ccccn3)CC2)c1C	.	.	.	.	.
COc1ccc(OC)c(C(=O)NC(CC(N)=O)c2ccc(N3CCN(c4ccc(F)cc4)CC3)c([N+](=O)[O-])c2)c1 (stereo unspecified)	.	.	.	.	.
c1ccc2c(c1)oc1c(N3CCOCC3)ncnc12	.	.	.	.	.
CC[C@H](C)[C@H](NC(=O)OCc1ccccc1)C(=O)Nc1ccc(NC(C)=O)cc1	.	.	.	.	.
COc1ccc(/C=N/Nc2nc3ccccc3[nH]2)c(OC)c1OC	.	108.2	.	.	.
COc1ccc(N2C(=O)CC(Sc3nnnn3-c3ccc(F)cc3)C2=O)cc1 (stereo unspecified)	.	70	.	.	.
Cc1cc(C)n(-c2c(C)[nH]c3ccccc23)n1	.	.	.	.	.
COc1cc(OC)nc(Oc2ccccc2C(=O)Oc2ccc(Cl)cc2)n1	.	.	-86.1	.	.
Cn1c(C(=O)OCC(=O)NCc2ccco2)cc2sccc21	.	.	.	.	.
O=C(NCC(c1ccco1)N1CCCC1)c1ccc(S(=O)(=O)Nc2ccccc2F)cc1 (stereo unspecified)	.	.	.	.	.
COC(=O)[C@@H]1CCCN1Cc1nc(Cc2ccc(OC)c(OC)c2)no1	.	.	.	.	.
c1ccc(Cn2c(-c3ccco3)nc3nc4ccccc4nc32)cc1	.	90	.	.	.
O=C(CCNC(=O)c1ccccc1Cl)NCCc1ccc(C(F)(F)F)cc1	.	.	.	.	.
NC(=O)c1ccccc1NC(=O)/C=C/c1c(Cl)cccc1Cl	.	83	.	.	.
CCOc1ccc(C2/C(=C(/O)c3ccc4c(c3)CC(C)O4)C(=O)C(=O)N2CCCn2ccnc2)cc1OCC (stereo unspecified)	.	.	.	.	.
Cc1ccc2c(C)nc(N/C(N)=N/S(=O)(=O)c3ccc([N+](=O)[O-])cc3)nc2c1	.	.	.	55	.
O=c1c2cccnc2[nH]c(=S)n1CCCN1CCN(c2ccc(F)cc2)CC1	.	.	.	.	.
CC(=O)NC(c1ccc(C(C)C)cc1)c1ccc2cccnc2c1O (stereo unspecified)	163	.	-52	56	.
O=[N+]([O-])c1ccccc1/C=C/c1ccc2ccccc2n1	.	98	.	.	.
SMILES	HIF activator	HSF1 activator	HSF1 inh	T cruzi inh	Calb FLC
CC(C)N(Cc1cc2ccccc2[nH]c1=O)C(=O)c1ccco1	.	.	.	.	.
CC[C@@H](C)[C@H](CNC)NC[C@@H](Cc1cccc2ccccc12)NCCc1cccc(C(F)(F)F)c1	.	.	.	.	112
COc1ccc(Cn2c(SCc3cc(C)ccc3C)nc3cc(OC)c(OC)cc3c2=N)cc1	.	.	.	59	.
NC(=S)N/N=C/c1ccc(-c2cc(Cl)c(Cl)cc2Cl)o1	.	.	.	64	.
Cc1ccc(CNC(=O)CCc2nnc3ccc(N4CCC5(CC4)OCCO5)nn23)cc1	.	.	.	.	.
CCC(C)n1ncn(-c2ccc(N3CCN(c4ccc(OCC5COC(Cn6cncn6)(c6ccc(Cl)cc6Cl)O5)cc4)CC3)cc2)c1=O (stereo unspecified)	.	.	.	54.5	/
CCOc1cc(/C=N/NC(=O)CN(CCc2ccccc2)S(=O)(=O)c2ccc(NC(C)=O)cc2)ccc1O	.	.	-89	.	.
CC(C)c1ccc(NC(=O)Nc2cc3sccc3n2C)cc1	.	.	-77.3	.	.
COc1cc(OC)cc(C(=O)Nc2ccc(-c3nc4ccccc4o3)cc2)c1	.	.	.	60	.
COc1ccc(NC(=S)N2CCCCCC2)cc1OC	.	.	.	.	.
CC1CCC2C(C1)Nc1c(C(=O)O)cccc1C2(C)C (stereo unspecified)	.	.	.	.	.
COc1ccc(N2CCN(S(=O)(=O)c3cc4c(cc3C)N(C(C)=O)CCO4)CC2)cc1	.	.	-58	.	.
Cc1nnc(N/N=C/c2cc(C)n(-c3ccc(F)cc3)c2C)n1N	.	.	-96	.	.
Cc1ccc(N=Cc2cc(Cc3ccccc3Cl)cc([N+](=O)[O-])c2O)c(O)c1	.	.	.	.	109
CC(C)(C)c1ccc(OCCC(=O)NCCc2ccc(S(N)(=O)=O)cc2)cc1	.	.	.	.	.
Cc1ccc2nc(Cl)c(C#N)cc2c1	.	.	.	.	.
CC1C(=O)Nc2ccccc2N1C(=O)c1ccccc1 (stereo unspecified)	.	.	.	.	.
O=C(COC(=O)c1cc[n+]([O-])cc1)Nc1cccc(Cl)c1Cl	.	.	-66	.	?
O=C(O)c1ccc(-c2nc(-c3ccccc3)cs2)cc1	.	.	.	.	?
Oc1[nH]c2ccc(Br)cc2c1N=Nc1ccc(C(F)(F)F)cn1	.	.	.	75	.
COc1cccc(-c2cc(C(=O)N3CCN(Cc4ccc5c(c4)OCO5)CC3)on2)c1	.	.	.	.	.
COc1cc(-c2nc(C(=O)NC3CCN(Cc4ccccc4)CC3)cc3c2[nH]c2ccccc23)cc(OC)c1OC	.	.	.	77	.
COc1ccc(C(=O)/C=C/Nc2ccccn2)c(OC)c1	.	74	.	.	.
CC(OC(=O)c1oc2ccccc2c1COc1ccccc1)C(N)=O (stereo unspecified)	.	.	.	.	109
CC1CCCC(C)N1S(=O)(=O)c1ccc(S(=O)(=O)NCCc2ccncc2)cc1 (stereo unspecified)	.	.	.	57	.
SMILES	HIF activator	HSF1 activator	HSF1 inh	T cruzi inh	Calb FLC
O=C(Nc1ccccc1)Nc1cccc(C(F)(F)F)c1	.	/	/	.	?
COc1ccc(N2CCN(S(=O)(=O)c3cc4c(cc3C)NC(=O)CO4)CC2)cc1	.	.	.	.	.
O=C(CN1c2ccccc2Sc2ccccc21)N/N=C/c1ccc(Cl)cc1	.	61.3	.	/	.
CCCCOc1ccc(CN2CCCCC2)cc1	.	.	.	58.6	.
O=C(c1ccc(-n2cccn2)cc1)N1CCc2c([nH]c3ccccc23)C1c1ccccn1 (stereo unspecified)	.	.	.	.	.
O=c1c(S(=O)(=O)c2ccc(Cl)cc2)cn(Cc2cccc(F)c2)c2ccc(F)cc12	.	.	.	.	.
COc1ccc(C(=O)/C=C/C(=O)N(CC(=O)NC2CCCCC2)Cc2ccccc2OC)c(O)c1	.	.	.	89	.
O=[N+]([O-])c1ccc(/C=N/Nc2nc(N3CCCCC3)nc(N3CCCCC3)n2)o1	.	.	.	63	?

Compound activity deposited in PubChem BioAssay by Broad Institute.
